This is an account of results in publication PMC12808645 (Nature Communications, 2025).

pEC50, pKd: −log10 of the molar value.

In experiment [1] the test system is Drosophila Nan-Iav. Particulars: cited from earlier work.
The test system of experiment [2] is Nan-IavY325A. In kind it is binding, Halyomorpha halys.
The subject of experiment [3] is Nan-Iav(∆697-C). In kind it is cell-based, Halyomorpha halys. Conditions: 1 mM Ca2+, Δ C-ter (Iav∆(697-986)).
Experiment [4] has as its system Nan-IavW701A. The experiment in a line: Whole-cell electrophysiology, Nan-IavW701A. In kind it is cell-based, Halyomorpha halys. Particulars: 1 mM Ca2+.
For experiment [5], the system named is Nan only, Y172A. The experiment in a line: [3H]-AP binding to Nan-only membranes, Y172A. Details: species or system Halyomorpha halys. Conditions: NanY172A. In a few lines: (§1)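 Nan expressed in HEK293S GnTI- suspension cells (1–1.5 M/mL) by 3% (v/v) baculovirus, ~1 day at 37 °C then 48 h at 25 °C. Membranes were made by sonication and spun at 300 × g 10 min then 50,000 × g 2 h. Saturation binding used 60–100 µg membranes with [3H]-AP in pH 7.4 HEPES binding buffer (CaCl2, MgCl2, 0.0025% Tween-20), 3 h at room temperature. Samples were filtered on 0.1% PEI-treated filters, washed thrice with ice-cold buffer, and counted by scintillation. Nonspecific binding was set with 500-fold excess unlabeled AP.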

In experiment [6] the target is Nan only, Y177A. The experiment in a line: [3H]-AP binding to Nan-only membranes, Y177A. Details: species or system Halyomorpha halys. In a few lines: as §1
The target of experiment [7] is Nan only, WT. As to the kind of experiment: [3H]-AP binding to Nan-only membranes, WT. Particulars: read-out: [3H]-AP binding Kd. Details: species or system Halyomorpha halys. The method in brief: as §1
Experiment [8] has as its target stink bug Nan-Iav. Details: species or system Halyomorpha halys. Conditions: read-out: [3H]-AP binding Kd.
Experiment [9] deals with stink bug Nan-Iav. In kind it is binding, Halyomorpha halys.

The pEC50 is −log10 of the EC50, conventionally taken in molar units. In general, pKd refers to the Kd on a negative log10 scale, so that one unit is a factor of ten.

Consider `NC(=O)c1cccnc1` [NAM, nicotinamide], for which the pEC50 in experiment [1] was 4.85. For the same molecule, in experiment [2], the “NAM binding (in words)” value is on record as “eliminated NAM binding”.
`[Ca+2]` [Ca^2+]: the “% inhibition of inward current” value in experiment [3] and in experiment [4] was ~ 10% in each case.
With `C[C@]1(COC(=O)C2CC2)[C@@H]2C[C@H](O)[C@@]3(C)Oc4cc(-c5cccnc5)oc(=O)c4[C@H](O)[C@@H]3[C@@]2(C)CC[C@@H]1OC(=O)C1CC1` [[^3H]-AP], the “higher [3H]-AP Kd compared to WT Nan” value in [5] was 7.5 fold. Besides, the “[3H]-AP binding Kd” value in [6] is given as “lacks measurable binding”. In addition, the pKd in experiment [7] is 10.05; in [8], 10.77.
In the case of `CC1=NNC(=O)N(/N=C/c2cccnc2)C1` [PM, pymetrozine], in experiment [9], the “binding mode versus [3H]-AP” value is listed as “competitive binding”.
